# Rows were chosen to be rich in hits. Some 1.5% of all compounds tested hit in one or more screens of this group.
# FLuc act counter – firefly luciferase counter-screen for stimulation assays; ATPlite luciferase biochemical, luminescence, 10 min; 0 = ATP-free wells, 1 = DMSO control; P08659; 200,000 tested, under 10 active; activation factor at 10 µM;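 active means luciferase activation factor, scaled between plate controls, of at least 2 with compound at 10 µM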
# Target sequence (P08659 whole entry, looked up): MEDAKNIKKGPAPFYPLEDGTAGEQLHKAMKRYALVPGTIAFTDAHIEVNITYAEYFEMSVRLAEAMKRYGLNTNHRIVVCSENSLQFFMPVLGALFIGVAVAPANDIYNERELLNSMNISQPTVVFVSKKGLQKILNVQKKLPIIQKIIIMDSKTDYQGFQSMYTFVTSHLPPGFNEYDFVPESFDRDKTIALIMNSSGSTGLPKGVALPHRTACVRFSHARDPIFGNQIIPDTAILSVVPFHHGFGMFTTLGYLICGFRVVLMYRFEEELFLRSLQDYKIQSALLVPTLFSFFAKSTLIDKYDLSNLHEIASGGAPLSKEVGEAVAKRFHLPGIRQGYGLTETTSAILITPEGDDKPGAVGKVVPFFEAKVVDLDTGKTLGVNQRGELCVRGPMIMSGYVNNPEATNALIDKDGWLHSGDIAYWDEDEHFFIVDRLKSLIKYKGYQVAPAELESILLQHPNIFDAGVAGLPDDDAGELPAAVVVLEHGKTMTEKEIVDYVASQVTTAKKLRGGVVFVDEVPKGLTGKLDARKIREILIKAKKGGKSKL
#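 Assay system: Luciferase/luciferin detection reagent, cell-free biochemical luciferase assay / Read-out: luciferase activation / Benchmarks: No-ATP low control, compound-free enzyme-plus-ATP high control / Medium: PBS buffer for ATP / Detection: luminescence measurement of luciferase light output / Schedule: 10 min at ambient temperature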
# PPC-1+TRAIL kill – PPC-1 cancer cell killing with TRAIL present; PPC-1 cells + TRAIL, ATPLite viability luminescence; cell killing (% activity), % at 4 µM or 5 µM; actives 0.41% (n = 220,000); AID 1443;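 active means cell killing above 50% in the first pass at 4 µM, then a duplicate retest at 5 µM averaging 50% or more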
# FLuc inhib CS – inhibits firefly luciferase, flagging false hits in luciferase inhibition screens | P08659 | ATPLite firefly luciferase biochemical luminescence, 10 min | inhibition, % at 10 µM | actives 1.5% (n = 200,000) | AID 1006;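 active means inhibition above about 50% when tested at 10 µM, limit read from the data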
# TRAIL sens C8 – caspase-8 TRAIL sensitization; NB7+C8 cells + TRAIL, ATPlite viability luminescence; inhibition (viability loss, TRAIL sensitization), % at 10 µM; actives 1% (n = 360,000); AID 624354;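 active means compounds causing at least 50% loss of cell viability in the single-dose screen, relative to plate controls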
# Hits are given with their value; n = inactive; x = no result given.
SMILES,FLuc act counter,PPC-1+TRAIL kill,FLuc inhib CS,TRAIL sens C8
C=CCNc1ncnc2c1ncn2C1OC(CO)C(O)C1O (stereo unspecified),n,n,n,56.6
Cc1ccccc1NC(=O)Cc1nc(COC(=O)c2ccc(S(C)(=O)=O)c([N+](=O)[O-])c2)cs1,x,x,x,54.4
COc1ccc(C(C(=O)NC2CCCC2)N(C(=O)c2snc(-c3ccc(F)cc3)c2N)c2ccc(OC)cc2)cc1 (stereo unspecified),n,n,n,n
CCOc1ccc(-n2c(SC(C)C)nc3c(c2=O)SCC3)cc1,n,n,n,n
O=C(/C=C/c1ccccc1[N+](=O)[O-])Nc1cccc(S(=O)(=O)NC2=NCCCCC2)c1,x,x,x,n
COc1ccc(/C=C/C(=O)c2cc3c(cc2N)OCO3)cc1,n,n,79.0,n
O=C(NC1CCCCC1)C(c1cccnc1)N(C(=O)CCl)c1cccc(Cl)c1 (stereo unspecified),n,n,n,97.5
COc1ccc(NC(=O)c2cccc([N+](=O)[O-])c2)cc1,n,n,n,n
CC(=O)NC1CC2CCCC(C1)N2C(=O)Nc1ccc(Cl)cc1 (stereo unspecified),x,x,x,n
Cc1ccc(NC(=S)c2nc3ccccc3[nH]2)cc1,n,n,83,77
CCN(CC)CCCNc1oc(-c2cccc(Cl)c2)nc1C#N,n,n,n,n
COc1ccc(/C=C/C(=O)c2ccc([N+](=O)[O-])o2)cc1,x,x,x,51
O=C(CSC(=S)N1CCSCC1)c1ccc(Cl)cc1,n,n,n,n
Cc1ccc(C(=O)NNC(=O)c2ccco2)cc1,n,n,57.3,n
Cc1cc(C(=O)Nc2ccc(Cl)cc2)n(-c2ccccc2)n1,x,x,x,n
CCN1CCN(Cc2ccc(NC(=O)c3cc(NC(=O)c4cc(-c5ccc(OC)cc5)n[nH]4)cc(OC)c3)cc2C(F)(F)F)CC1,x,n,x,87.6
O=C(NCCc1nc2ccccc2[nH]1)C1CCC(=O)N(CCc2cccc(F)c2)C1 (stereo unspecified),x,x,x,n
Cc1ccc(-c2nc3ccc([N+](=O)[O-])cc3[nH]2)cc1,n,n,60.8,n
C=CCn1c(C)cc(C(=O)CSc2nc3ccccc3[nH]2)c1C,n,n,54.8,n
Cc1cc2ncc(-c3ccc(Cl)cc3)c(N)n2n1,n,n,57.7,n
O=C(Nc1ccccc1C(=O)O)c1ccc2ccccc2n1,n,n,56,n
Cc1ccc(/C=C2\C(=O)ON=C2c2ccccc2)o1,n,n,60.1,n
O=c1[nH]c(N/N=C\c2ccc3c(c2)OCO3)nc2ccccc12,n,n,75.8,52.5
Cc1ccc(CC(=O)Nc2ccc(Cl)cn2)cc1,x,x,x,n
COC(=O)Cc1[nH]n(-c2nc3ccccc3s2)c(=O)c1C(C)=O,n,n,n,n
SMILES,FLuc act counter,PPC-1+TRAIL kill,FLuc inhib CS,TRAIL sens C8
CCOC(=O)CSc1ccc(-c2nc3ccccc3[nH]2)cn1,n,n,n,n
CC/C(=N\NC(=O)c1csc(C)c1C)c1cccs1,n,n,81,50
N#C/C(=C\c1ccc(O)c([N+](=O)[O-])c1)c1nc2ccccc2s1,n,n,n,n
C=CCn1c(C)cc(C(=O)CN2C(=O)c3ccccc3S2(=O)=O)c1C,x,x,x,82.6
Cc1cccc(Nc2nnc(SCC(=O)Nc3ccc(C(=O)O)cc3)s2)c1,n,n,68,n
CCc1ccc2oc(-c3ccc(OC)cc3)cc(=Nc3c(C)n(C)n(-c4ccccc4)c3=O)c2c1,n,n,n,n
COC(=O)c1c(NC(=S)NNC(=O)c2ccc(Cl)s2)sc(C(=O)N(C)C)c1C,x,x,x,n
Fc1cccc2sc(Nc3nc4cc5c(cc4s3)OCCO5)nc12,n,n,79.3,52.9
N#C/C(=C/c1ccc(-c2cc(C(=O)O)cc(C(=O)O)c2)o1)c1nc2ccccc2s1,n,n,n,x
Cc1ccc(-c2nc3sc(C(N)=O)c(N)c3c3c2CCCC3)cc1,n,54.6,n,n
CNC[C@@H](Cc1ccccc1)NC[C@@H](CC1CCCCC1)NCCCc1ccccc1,x,x,x,96.2
COC(=O)c1c(NC(=O)COC(=O)CC(NC(C)=O)c2ccccc2)sc(C)c1C (stereo unspecified),x,x,x,n
O=C(O)/C=C/c1cccc(NC(=O)c2ccccc2)c1,x,n,x,n
Cc1cccc2c(C(=O)N3CCCCC3)cc(-c3ccccc3)nc12,x,x,x,n
Cc1cccc(C(=O)NC2CCN(S(=O)(=O)c3ccc(F)cc3)CC2)c1,x,x,x,n
Cc1ccc2cc3cc(C(=O)N4CC(C)CC(C)C4)oc3nc2c1 (stereo unspecified),n,n,n,n
C=C1C(=O)c2sccc2C(c2ccc(OC)c(OC)c2)C1COC(C)=O (stereo unspecified),x,x,x,93
CC1(C)CC(=O)C(CC(=O)c2ccccc2)=C(NN=C(N)N)C1,x,x,x,n
Clc1ccc(-c2nc3ccncc3[nH]2)cc1,n,n,73.1,n
CNC(=S)Nc1ccc(-c2nc3ccc(C)cc3s2)cc1,n,n,n,n
Cc1ccc(Cl)cc1N1CCN(C(=O)c2noc(C)c2[N+](=O)[O-])CC1,x,x,x,94.6
CCN1CCN(Cc2ccc(NC(=O)c3cc(NC(=O)c4cncc(-c5cccs5)c4)cc(OC)c3)cc2C(F)(F)F)CC1,x,x,x,84.7
Cc1ccc(C(=O)NNC(=S)NC(=O)c2ccco2)cc1,n,n,n,n
COc1cccc(NC(=O)c2nn(C)cc2Br)c1,x,x,x,n
COC(=O)c1c(NC(=O)c2ccc([N+](=O)[O-])o2)sc2c1CCN(C(C)C)C2,x,x,x,53.4
SMILES,FLuc act counter,PPC-1+TRAIL kill,FLuc inhib CS,TRAIL sens C8
Cc1ccc(CS(=O)(=O)c2ncc(Cl)c(C(=O)Nc3ccc(OC(F)F)cc3)n2)cc1,x,x,x,87.9
CCCCCC(=O)N1C[C@H](n2cc(COC(=O)c3ccccc3)nn2)[C@@H](O)C[C@@H]1c1ccc(Cl)cc1,x,x,x,58
COc1ccc(-c2ccc3sc4ccccc4c(=O)c3c2)cn1,x,x,x,66
Cc1ccc(/C(N)=N/OC(=O)c2ccco2)cc1,n,n,59.9,n
CCOc1ccc(NC(=O)C(=O)NCCN2CCN(S(=O)(=O)c3ccccc3)CC2)cc1,x,x,x,n
CC(=O)Nc1ccc(N=Cc2c(O)c(C(=O)Nc3ccccc3)cc3ccccc23)cc1,n,n,94.9,x
COc1cccc(/C=N/Nc2ccc(C(=O)O)cc2)c1O,n,n,83.4,55.9
COc1ccc2oc(C(=O)Nc3nnc(C)s3)c(C)c2c1,x,x,x,70.4
Cc1ccc(C2=NN(CC(=O)NCCC(C)C)C(=O)CC2)cc1,x,x,x,n
O=C(Nc1ccc(OCC(=O)N2CCOCC2)cc1)c1ccccc1Cl,x,x,x,83
O=C(NC(=S)Nc1ccc(N2CCCCC2)cc1)c1ccco1,n,n,63,n
Cc1csc(NC(=O)c2ccc(C)o2)n1,n,n,n,n
COc1cccc(Nc2nc(N)nc(CCl)n2)c1,x,n,x,89
Clc1ccc(OCCSc2ncccn2)c(Br)c1,n,n,54,n
